Assay results: article PMC6677593 (Molecular cancer therapeutics, 2019)
Like-named read-outs stand apart in the source and are kept apart here.

How the values were obtained:
[1] = molecular target: T1, glucocorticoid receptor (GR) (Homo sapiens, UniProt P04150); test: GR antagonism assay; type: biochemical; settings: read-out: antagonism to GR
T1 sequence (P04150 1-777): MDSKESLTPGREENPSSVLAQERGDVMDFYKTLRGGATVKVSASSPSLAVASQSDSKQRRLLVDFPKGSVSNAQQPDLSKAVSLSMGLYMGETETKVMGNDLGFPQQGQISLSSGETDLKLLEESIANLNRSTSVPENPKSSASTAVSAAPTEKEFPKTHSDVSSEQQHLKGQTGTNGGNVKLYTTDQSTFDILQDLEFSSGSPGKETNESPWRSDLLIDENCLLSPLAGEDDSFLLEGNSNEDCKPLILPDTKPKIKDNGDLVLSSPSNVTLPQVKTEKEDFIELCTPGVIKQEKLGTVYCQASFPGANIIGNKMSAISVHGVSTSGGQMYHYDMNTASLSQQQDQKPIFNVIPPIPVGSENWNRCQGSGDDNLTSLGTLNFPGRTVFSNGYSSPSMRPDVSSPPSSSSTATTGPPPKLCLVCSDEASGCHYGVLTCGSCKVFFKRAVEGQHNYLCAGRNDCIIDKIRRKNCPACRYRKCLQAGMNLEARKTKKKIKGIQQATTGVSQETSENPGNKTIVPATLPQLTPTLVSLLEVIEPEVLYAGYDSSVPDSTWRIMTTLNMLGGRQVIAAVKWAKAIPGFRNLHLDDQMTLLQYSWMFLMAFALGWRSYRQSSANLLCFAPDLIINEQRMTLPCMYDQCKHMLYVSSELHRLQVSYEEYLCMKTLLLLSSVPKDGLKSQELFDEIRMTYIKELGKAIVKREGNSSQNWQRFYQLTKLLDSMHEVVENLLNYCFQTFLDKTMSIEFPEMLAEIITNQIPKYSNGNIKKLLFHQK

[2] = tested on: MDA-MB-231 and BT-549 cells; test: Annexin V/PI staining; type: cell-based, Human
[3] = human
[4] = tested on: MDA-MB-231 xenograft tumors; test: MDA-MB-231 xenograft study; type: in vivo, athymic nude mice; settings: 5 mg/kg/day s.c. 3 days/week
[5] = human; remark: listed apart in the source
[6] = human; remark: listed apart in the source
GR = molecular target: T2, GR (Homo sapiens, UniProt P04150); test: In vitro steroid receptor binding assays; settings: receptor binding studies (Fig. 1C)
T2 sequence (P04150 1-777): T1 sequence (P04150 1-777)

TNBC PDX tumors = test: TNBC patient derived xenograft; type: in vivo, SCID mice; settings: 10 mg/kg/day s.c. 3 days/week
[7] = tested on: CSCs from MDA-MB-231 and BT-549 cells; test: Extreme limiting dilution assay; type: cell-based, Human; settings: 10 days
In short: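 ALDH+ CSCs were sorted by ALDEFLUOR flow cytometry and grown in supplemented MammoCult. They were seeded at 100, 50, 20, 10, 5 and 1 cells/well on ultra-low attachment plates with vehicle or test compound. After 10 days, wells with spheres were scored at each density, and stem cell frequency was estimated by ELDA analysis.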

[8] = tested on: salmonella typhimurium strains TA98, TA100, TA1535, TA1537 and E.coli combo; test: Ames test; settings: with and without metabolic activation, OECD guideline no.471
[9] = tested on: MDA-MB-231 and BT-549 cells; test: Matrigel invasion chamber assay; type: cell-based, Human; settings: EC359 25 nM, 22 h
Recombinant human LIF = Recombinant human LIF (Homo sapiens, UniProt P15018); test: Surface plasmon resonance; type: binding; settings: SPR
Sequence of Recombinant human LIF (P15018 23-202): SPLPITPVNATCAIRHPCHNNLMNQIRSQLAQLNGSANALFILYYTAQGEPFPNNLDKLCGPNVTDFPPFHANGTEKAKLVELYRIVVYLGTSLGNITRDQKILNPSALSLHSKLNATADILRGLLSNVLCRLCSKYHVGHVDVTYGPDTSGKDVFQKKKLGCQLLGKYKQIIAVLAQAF

[10] = tested on: ALDH+ (CSCs) and ALDH− (non CSCs) cells; test: Cell Titer-Glo viability of CSCs and non CSCs; type: cell-based, Human; settings: 3 days
[11] = tested on: TNBC cells (BT-549, SUM-159, MDA-MB-231, HCC1937, MDA-MB-468, HCC1806); test: MTT cell viability assay in TNBC cells; type: cell-based, Human; settings: read-out: IC50, cell viability of TNBC cells, 5 days
[12] = tested on: MDA-MB-231 and SUM-159 cells; test: Clonogenic survival assay; type: cell-based, Human; settings: EC359 20 nM
[13] = tested on: LIFR downstream signaling in MDA-MB-231 and BT-549 cells; test: Western blotting of LIFR downstream signaling; type: cell-based, Human
In short: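 After 24 h serum starvation and 1 h pretreatment with test compound (100 nM), cells were stimulated for 10 min with LIF (MDA-MB-231, BT-549), or with OSM or CNTF at 10 ng (BT-549). For downstream kinases, cells were treated with 100 nM. Lysates were made in RIPA with protease/phosphatase inhibitors and blotted with ECL detection. p-STAT3 bands were quantified, normalized to total STAT3 and expressed as fold over control.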

CYP 2D6 = CYP 2D6 (Homo sapiens, UniProt P10635)
Sequence of CYP 2D6 (P10635 whole entry): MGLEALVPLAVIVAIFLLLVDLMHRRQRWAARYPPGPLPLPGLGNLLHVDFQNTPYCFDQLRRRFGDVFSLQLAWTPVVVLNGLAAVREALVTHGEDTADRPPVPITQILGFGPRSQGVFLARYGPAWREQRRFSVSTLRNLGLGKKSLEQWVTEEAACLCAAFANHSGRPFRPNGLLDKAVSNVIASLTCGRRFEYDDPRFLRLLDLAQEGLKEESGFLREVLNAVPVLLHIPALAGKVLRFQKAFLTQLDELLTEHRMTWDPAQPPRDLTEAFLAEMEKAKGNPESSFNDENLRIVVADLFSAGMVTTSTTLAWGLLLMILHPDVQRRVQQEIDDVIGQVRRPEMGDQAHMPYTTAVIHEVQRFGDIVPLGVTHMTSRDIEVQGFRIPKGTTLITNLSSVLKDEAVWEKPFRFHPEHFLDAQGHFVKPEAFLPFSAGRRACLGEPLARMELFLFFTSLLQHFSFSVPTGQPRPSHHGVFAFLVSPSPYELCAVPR

[14] = tested on: STAT3-Luc reporter in BT-549 and MDA-MB-231 cells; test: STAT3-luc reporter gene assay; type: cell-based, Human; settings: BT-549, EC359 50 nM pretreatment 1 h
In short: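 MDA-MB-231 and BT-549 lines stably transduced with a STAT3-firefly luciferase reporter lentivirus were serum-starved for 24 h and pretreated with test compound (50 nM) for 1 h. They were then stimulated with LIF, CTF1, OSM or CNTF at indicated concentrations for 24 h. Lysates in passive lysis buffer were read by dual-luciferase luminescence; n=3.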

[15] = tested on: MDA-MB-231 and BT-549 cells; settings: 72 h
[16] = rats
[17] = intraperitoneal and oral dosing
BT-549 cells = test: MTT cell viability assay on BT-549 cells; type: cell-based, Human; settings: BT-549 model cells (Fig. 1B)

Structure (SMILES): C#CC(F)(F)[C@]1(O)CC[C@H]2[C@@H]3CCC4=CC(=O)CCC4=C3[C@@H](c3ccc(C4CC4)cc3)C[C@@]21C [EC330]
- IC50 [1]: 79.8 nM

Structure (SMILES): C#CC(F)(F)[C@]1(O)CC[C@H]2[C@@H]3CCC4=CC(=O)CCC4=C3[C@@H](c3ccc(-c4c(C)cc(C)cc4C)cc3)C[C@@]21C [EC359]
- Annexin V positive cells [2]: significantly increased
- Metabolic stability [3]: moderate
- body weights of mice [4]: remained unchanged
- proliferating cells (Ki-67 positive cells) in tumors [4]: fewer proliferating cells
- tumor progression (tumor volume) [4]: significantly reduced
- activation of STAT3 target genes in tumors ([4]; RT-qPCR): significant decrease
- plasma stability [5]: moderate
- plasma protein binding [6]: high
- affinity to GR (GR): lack of affinity
- body weight (TNBC PDX tumors): did not affected
- proliferating cells (Ki-67) in PDX tumors (TNBC PDX tumors): fewer proliferating cells
- tumor progression (tumor volume) (TNBC PDX tumors): significantly reduced
- self renewal of CSCs [7]: significantly reduced
- mutagenicity (Ames test) [8]: non-mutagenic
- invasion potential [9]: significantly reduced
- binding to LIF (Recombinant human LIF): binding to LIFR, but not LIF
- viability of ALDH+ and ALDH− cells [10]: similarly inhibited
- IC50 [11]: 10 to 50 nM
- colony formation ability [12]: significantly reduced
- STAT3 activation by OSM and CNTF (phosphorylation) ([13]; BT-549, EC359 100 nM 1 h, then OSM or CNTF 10 ng, 10 min): reduced
- LIF activation of STAT3 (phosphorylation) ([13]; EC359 100 nM 1 h, then LIF 10 min, BT-549 and MDA-MB-231): substantially reduced
- CYP 2D6 inhibition (CYP 2D6): inhibits 2D6
- LIF stimulated STAT3 reporter activity [14]: inhibited
- OSM, CNTF and CTF1 mediated STAT3 activity [14]: blocked
- caspase 3/7 activity [15]: significantly increased
- AUC0-inf ([16]; IV 5 mg/kg): 15573.91 ng·h/mL
- AUC0-last ([16]; IV 5 mg/kg): 15544.36 ng·h/mL
- T½ ([16]; IV 5 mg/kg): 3.86 h
- mean C0 ([16]; IV 5 mg/kg): 74669.11 ng/mL
- AUC0-inf ([16]; oral 10 mg/kg): 3876.82 ng·h/mL
- AUC0-last ([16]; oral 10 mg/kg): 3792.26 ng·h/mL
- Tmax ([16]; oral 10 mg/kg): 2.67 h
- mean Cmax ([16]; oral 10 mg/kg): 919.50 ng/mL
- bioavailability (PK) [17]: Good bioavailability
- inhibitory activity in cell viability assay (BT-549 cells): significant inhibitory activity on par with EC330
